UBC13 polyUb = human UBC13 polyubiquitination inhibition; P61088; UBC13 polyubiquitin chain formation, TR-FRET; inhibition, % at 20 µM; 0.47% of 330,000 active; in the data active means inhibition above about 45%, passing the limit was not always enough
Target sequence (P61088 whole entry, looked up): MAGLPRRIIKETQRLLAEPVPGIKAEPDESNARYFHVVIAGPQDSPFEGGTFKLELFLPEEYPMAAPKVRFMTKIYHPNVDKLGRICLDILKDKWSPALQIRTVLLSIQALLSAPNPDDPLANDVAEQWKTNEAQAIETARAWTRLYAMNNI
SENP8 block-1 = blocks the human protease SENP8. Q96LD8. 1.2% of 330,000 active. purified SENP8, Z-RLRGG-aminoluciferin cleavage, luminescence. AID 2540. inhibition, % at 10 µM; in the data active means inhibition above about 50%
Target sequence (Q96LD8 whole entry, looked up): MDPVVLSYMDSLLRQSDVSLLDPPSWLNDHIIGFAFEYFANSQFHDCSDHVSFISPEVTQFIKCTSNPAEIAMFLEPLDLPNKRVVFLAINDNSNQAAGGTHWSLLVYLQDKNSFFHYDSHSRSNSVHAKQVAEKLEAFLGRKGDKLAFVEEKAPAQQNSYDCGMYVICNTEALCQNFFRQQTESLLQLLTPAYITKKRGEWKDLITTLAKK
Apaf-1 inh = blocks human Apaf-1 apoptosome activity; 0.71% of 330,000 active; AID 489030; inhibition, % at 20 µM; O14727; reconstituted apoptosome caspase-3 activity, DEVD-Rh110 fluorescence; active means inhibition of at least 40% at 20 µM
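System – cell-free apoptosome with Apaf-1, procaspase-3 and caspase-9 · Buffer or medium – pH 7.5 Hepes buffer with CHAPS, BSA, DTT · Also added – cytochrome c with DEVD-Rh110 · Times – 30 min compound preincubation, 50 min activation, room temperature · Technique – Rh110 fluorescence intensity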
SENP8 block-2 = inhibitors of human SENP8 protease. Q96LD8. recombinant SENP8, Nedd8 substrate fluorescence. inhibition, % at 20 µM. 0.64% of 360,000 active. AID 602440; in the data active means inhibition mostly above about 40%, no sharp cut-off; inactive means mostly below about 27%
SENP6 inh = SENP6 protease inhibition; Q9GZR1; Recombinant SENP6 catalytic domain, aminoluciferin luminescence; inhibition, % at 10 µM; 1.8% of 330,000 active; AID 2599;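 active means inhibition above about 50% at the single tested dose, limit read from the data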
SENP7 inh = inhibitors of human SENP7 protease; Q9BQF6; recombinant SENP7, Z-RLRGG-aminoluciferin luminescence, 40 min; inhibition, % at 5 µM; 1.5% of 330,000 active;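 active means inhibition above about 50% at the single test dose, limit read from the data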
Target sequence (Q9BQF6 706-1050 limits assumed): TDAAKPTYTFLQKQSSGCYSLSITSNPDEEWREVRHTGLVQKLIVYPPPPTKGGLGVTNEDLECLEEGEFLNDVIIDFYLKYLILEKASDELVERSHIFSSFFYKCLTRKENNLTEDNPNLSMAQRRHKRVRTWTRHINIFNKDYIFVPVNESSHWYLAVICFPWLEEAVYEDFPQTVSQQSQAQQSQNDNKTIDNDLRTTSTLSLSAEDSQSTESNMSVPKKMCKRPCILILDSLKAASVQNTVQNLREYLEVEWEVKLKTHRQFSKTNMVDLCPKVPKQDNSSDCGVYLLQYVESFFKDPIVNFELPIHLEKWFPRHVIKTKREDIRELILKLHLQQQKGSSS
SENP8 confirm = confirmation of human SENP8 protease inhibitors | shares compounds with SENP7 inh | AID 488912 | Recombinant SENP8, Z-RLRGG-aminoluciferin luminescence, 60 min | inhibition, % at 12.5 µM | 40% of 6,200 active;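 active means mean inhibition across replicates above about 50%, limit read from the data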
SENP6 confirm = confirmation of human SENP6 protease inhibitors; shares compounds with SENP7 inh; recombinant SENP6, Z-RLRGG-aminoluciferin luminescence; inhibition, % at 12.5 µM; 58% of 6,200 active; AID 488915
SENP7 confirm = human SENP7 inhibition, confirmed. shares compounds with SENP7 inh. recombinant SENP7, Z-RLRGG-aminoluciferin luminescence, 40 min. inhibition, % at 12.5 µM. 69% of 6,200 active. AID 488917
Casp3 SENP sel = inhibits human caspase-3 in SENP selectivity test | shares compounds with SENP7 inh | purified caspase-3, Z-DEVD-aminoluciferin luminescence, 60 min | inhibition, % at 12.5 µM | 60% of 6,200 active;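 active means mean inhibition above about 50%, limit read from the data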
Luc interf = interferes with luciferase luminescence in SENP counter-screen; shares compounds with SENP7 inh; Pre-incubated SENP8/Z-RLRGG-aminoluciferin, luciferase luminescence interference; inhibition, % at 12.5 µM; 39% of 6,200 active;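 active means mean inhibition above about 50% when retested at one dose, limit read from the data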
Numbers stand for hits; . = inactive; / = no result given. Rows were chosen to be rich in hits. Some 3.1% of all compounds tested hit in one or more screens of this group.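 How the source made its calls, unless noted: active means mean inhibition above about 50% in the one-dose retest (limit read from the data); inactive means the rest.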

SMILES	UBC13 polyUb	SENP8 block-1	Apaf-1 inh	SENP8 block-2	SENP6 inh	SENP7 inh	SENP8 confirm	SENP6 confirm	SENP7 confirm	Casp3 SENP sel	Luc interf
Nc1ccc(Br)c2c1C(=O)c1ccccc1C2=O	.	.	.	/	.	.	/	/	/	/	/
COC(=O)c1sc(NC(=S)NC(=O)c2ccccc2)nc1C	.	.	.	.	.	.	/	/	/	/	/
Cc1cccc2[nH]c(-c3ccc(NC(=O)c4ccco4)cc3)nc12	.	77	.	.	91	90	.	80	96	75	78
COc1cccc(OC)c1C(=O)Nc1sc2c(c1C(N)=O)CCN(Cc1ccccc1)C2	.	.	.	.	.	.	/	/	/	/	/
COc1ccc(OCc2cccc(C(=O)O)c2)cc1	.	97	.	.	98	100	100	101	103	99	99
O=C(O)c1ccc(N/N=C/c2cc(Br)cs2)cc1	.	96.7	.	.	99.0	99.7	98.1	98.9	101.8	.	97.2
COc1ccc(C(=O)O/N=C(\N)c2ccc(Cl)cc2)cc1	.	.	.	.	58	68	.	.	84	72	.
COc1cccc(N=Nc2c(N)[nH][nH]c2=O)c1	.	.	.	.	.	.	/	/	/	/	/
O=C(NC(=S)Nc1cc([N+](=O)[O-])ccc1O)c1ccc2c(c1)OCO2	.	89	.	.	90	81	93	94	97	87	77
COc1ccc(-c2coc3c(C(=O)Nc4cccnc4)cccc23)c(C)c1	/	/	/	.	/	/	/	/	/	/	/
O=C1c2cccc(O)c2C(=O)c2c(O)cccc21	.	.	.	/	.	.	/	/	/	/	/
O=C1Cc2ccccc2N1c1ccccc1	.	.	.	.	.	.	/	/	/	/	/
O=C(O)c1cccc(C(=O)Nc2cccc(NC(=O)C3CCCO3)c2)c1 (stereo not drawn)	.	.	.	.	57	.	74	71	91	67	.
O=C(NC1CCCC1)C(c1ccccc1)n1c(CSCCOc2ccccc2)nc2ccccc21 (stereo not drawn)	/	/	/	.	/	/	/	/	/	/	/
Cc1cc(C)n(CCNC(=O)[C@H]2O[C@@H](n3cnc4c(N)ncnc43)[C@H](O)[C@@H]2O)n1	/	/	/	.	/	/	/	/	/	/	/
c1ccc2c(Nc3nnc(-c4ccncc4)s3)cccc2c1	.	.	.	.	61	.	.	51	81	.	.
Cc1nc(NC(=O)c2cccs2)ccc1Br	.	70	.	.	.	81	82	82	95	80	70
O=c1c2c([nH]c3ccccc13)CCCCC2	.	.	.	.	82.4	.	.	.	.	.	.
COc1ccc(C(=O)c2ccc(OC)c(Br)c2)cc1Br	.	.	.	.	98.0	.	.	.	.	.	.
Cc1ccccc1C(=O)NC(=S)NCC(=O)c1ccccc1	.	.	.	.	.	.	/	/	/	/	/
CC(=O)c1c(C)oc2c1cc(O)c1ccccc12	.	.	.	.	.	.	/	/	/	/	/
Cc1cc2ncc(-c3cccs3)nc2cc1C	.	95.9	.	.	93.7	97.9	65.9	77.0	67.0	85.8	.
Cc1nn(C)cc1/C=C/C(=O)c1ccc(O)cc1	.	.	.	.	53	.	.	.	.	.	.
O=C(NCc1cccs1)c1ccc2sc(C3=C[C@@H](O)[C@@H](O)[C@@H](CO)O3)nc2c1	/	/	/	.	/	/	/	/	/	/	/
CCc1nc2c(OCc3ccc(C(F)(F)F)cc3)cccn2c1N(C)C(=O)C1CC1	/	/	/	.	/	/	/	/	/	/	/
SMILES	UBC13 polyUb	SENP8 block-1	Apaf-1 inh	SENP8 block-2	SENP6 inh	SENP7 inh	SENP8 confirm	SENP6 confirm	SENP7 confirm	Casp3 SENP sel	Luc interf
COc1ccc2nc(NC(=O)c3c(C)noc3C)sc2c1	.	73	.	.	78	83	83	81	97	88	65
CCN(CC)c1cc(Cl)c2nonc2c1N	.	.	.	.	.	.	/	/	/	/	/
C[C@@H]1CN([C@@H](C)CO)C(=O)CCCn2nncc2CO[C@H]1CN(C)C(=O)c1ccc(N2CCN(C)CC2)cc1	/	/	/	.	/	/	/	/	/	/	/
N#Cc1c(-c2ccc(Cl)cc2)c(-c2ccc(Cl)cc2)nn(CCO)c1=O	/	/	/	.	/	/	/	/	/	/	/
CC(=O)c1ccc(N=Nc2c(C)[nH][nH]c2=O)cc1	.	.	.	56	55	79	56	57	76	88	.
O=C(c1cc(-c2ccccc2)on1)N1CCCCCC1	.	.	.	.	.	.	/	/	/	/	/
Cc1nc(NS(=O)(=O)c2ccccc2)sc1NC(=O)OC(C)C	.	.	.	.	.	98	.	.	.	.	.
COc1ccc2occ(C(=O)c3cccs3)c2c1	.	.	.	.	69	52	56	58	84	52	62
COc1ccc(-c2nc(-c3ccc(Br)o3)no2)cc1	.	.	.	.	.	69.7	.	.	.	.	.
COc1ccc(-n2nc3ccc(NS(C)(=O)=O)cc3n2)cc1Cl	.	51	.	.	72	74	.	.	75	55	.
C[C@H](CO)N1C[C@H](C)[C@@H](CN(C)Cc2ccc(C(=O)O)cc2)Oc2ncc(Br)cc2C1=O	/	/	/	.	/	/	/	/	/	/	/
CCN(CC)C(=O)Oc1ccc2c(=O)c(-c3ccccc3)coc2c1	.	54	.	.	81	71	.	.	54	57	.
O=S1(=O)CC(N2CCN(CC3CC3)CC2)CN1Cc1cn(Cc2ccccc2C(F)(F)F)nn1 (stereo not drawn)	/	/	/	.	/	/	/	/	/	/	/
CC1(Cc2ccccc2F)C(=O)Nc2c(Cl)ccc(Cl)c21 (stereo not drawn)	/	/	/	.	/	/	/	/	/	/	/
CCCOc1ccc(-c2nnc(-c3cccs3)o2)cc1	.	.	.	.	80	.	.	.	.	.	.
CCCOc1ccc2cc(-c3ccccn3)c(=O)oc2c1	.	96	.	.	98	101	81	85	101	88	.
Cc1ccc(-c2nc3ccccc3n2C(C(=O)NC(C)(C)C)C2CC2)cc1 (stereo not drawn)	/	/	/	.	/	/	/	/	/	/	/
CSCCC(C(=O)Nc1c(C)cccc1C)n1c(-c2cnc(C)cn2)nc2ccccc21 (stereo not drawn)	/	/	/	.	/	/	/	/	/	/	/
Cc1ccc(S(=O)(=O)NCc2ccccc2Br)cc1	/	/	/	.	/	/	/	/	/	/	/
O=c1[nH]c(-c2ccccc2)cnc1-c1ccccc1	.	.	.	.	52	74	.	.	.	.	.
CCCCCCn1c(=O)n2n(c1=O)C[C@]1(OC(=O)NC3CCCC3)CN(S(=O)(=O)c3ccc(C)cc3)C[C@]1(O)C2	/	/	/	.	/	/	/	/	/	/	/
Cc1ccc(NC(=O)c2ccc([N+](=O)[O-])o2)cc1C	.	61	.	.	76	87	81	80	94	79	80

Source: PubChem (Sanford-Burnham Center for Chemical Genomics)
